How the values were obtained:
CYP1A2 = target: T1, CYP1A2 (Homo sapiens, UniProt P05177); test: Inhibition of hepatic CYP1A2 expressed in insect microsomes at 1 uM; type: ADME, Microsome
T1 sequence (P05177 whole entry): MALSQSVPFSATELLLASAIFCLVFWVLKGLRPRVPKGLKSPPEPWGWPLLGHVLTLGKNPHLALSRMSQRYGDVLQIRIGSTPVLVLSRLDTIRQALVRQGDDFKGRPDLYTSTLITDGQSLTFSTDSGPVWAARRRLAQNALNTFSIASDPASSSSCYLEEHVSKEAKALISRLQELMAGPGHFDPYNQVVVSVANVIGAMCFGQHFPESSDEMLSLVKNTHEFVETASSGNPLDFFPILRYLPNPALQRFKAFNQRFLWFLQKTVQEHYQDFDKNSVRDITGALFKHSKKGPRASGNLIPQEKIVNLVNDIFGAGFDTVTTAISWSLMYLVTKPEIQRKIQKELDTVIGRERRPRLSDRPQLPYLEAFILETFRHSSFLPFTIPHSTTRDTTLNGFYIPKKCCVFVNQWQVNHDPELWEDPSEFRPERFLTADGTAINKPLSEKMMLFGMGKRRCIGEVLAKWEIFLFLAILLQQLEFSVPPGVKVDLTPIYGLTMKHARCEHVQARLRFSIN
Procedure, shortened: (§1)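 Recombinant human enzymes from baculovirus-infected insect cell microsomes, run per supplier protocol. Test concentration 1 µM; values are means of at least three independent tests, standard deviations under 5%.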

[1] = target: T2, Steroid 17-alpha-hydroxylase/17,20 lyase (Homo sapiens, UniProt P05093); test: Inhibition of human CYP17 expressed in Escherichia coli coexpressed with cytochrome P450 reductase
T2 sequence (P05093 whole entry): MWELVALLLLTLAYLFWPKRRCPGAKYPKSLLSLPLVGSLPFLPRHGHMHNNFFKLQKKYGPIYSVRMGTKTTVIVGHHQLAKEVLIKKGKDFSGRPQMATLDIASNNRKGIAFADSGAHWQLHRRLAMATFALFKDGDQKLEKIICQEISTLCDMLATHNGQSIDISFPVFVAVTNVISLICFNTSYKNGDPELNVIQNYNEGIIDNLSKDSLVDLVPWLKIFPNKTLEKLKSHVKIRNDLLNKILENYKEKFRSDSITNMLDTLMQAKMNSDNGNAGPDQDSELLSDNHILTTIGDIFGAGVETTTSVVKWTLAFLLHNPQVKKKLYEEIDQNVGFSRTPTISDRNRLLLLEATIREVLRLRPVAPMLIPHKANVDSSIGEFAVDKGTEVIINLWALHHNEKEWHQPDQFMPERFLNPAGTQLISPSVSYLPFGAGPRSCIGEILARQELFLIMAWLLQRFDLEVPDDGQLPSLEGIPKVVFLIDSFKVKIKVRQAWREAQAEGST
Procedure, shortened: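 Enzyme source: 50,000g sediment from homogenized E. coli coexpressing human CYP17 and cytochrome P450 reductase. Substrate progesterone (25 µM as printed), NADPH cofactor.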

CYP3A4 = CYP3A4 (Homo sapiens, UniProt P08684); test: Inhibition of hepatic CYP3A4 expressed in insect microsomes at 1 uM; type: ADME, Microsome; procedure, shortened: as §1
Chain of CYP3A4 (P08684 whole entry): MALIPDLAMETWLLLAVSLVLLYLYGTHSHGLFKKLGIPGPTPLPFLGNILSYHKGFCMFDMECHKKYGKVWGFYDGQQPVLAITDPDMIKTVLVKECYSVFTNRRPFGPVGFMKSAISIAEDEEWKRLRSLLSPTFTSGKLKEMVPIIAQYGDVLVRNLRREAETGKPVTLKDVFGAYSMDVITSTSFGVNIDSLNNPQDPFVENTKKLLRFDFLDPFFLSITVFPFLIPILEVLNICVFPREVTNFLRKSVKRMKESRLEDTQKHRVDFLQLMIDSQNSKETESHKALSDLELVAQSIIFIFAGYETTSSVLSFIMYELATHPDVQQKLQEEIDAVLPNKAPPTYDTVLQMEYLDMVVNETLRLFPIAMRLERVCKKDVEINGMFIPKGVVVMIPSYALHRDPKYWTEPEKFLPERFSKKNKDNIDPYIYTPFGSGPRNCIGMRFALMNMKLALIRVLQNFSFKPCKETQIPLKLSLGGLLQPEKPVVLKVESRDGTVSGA

SMILES | inhibition at 1 µM (CYP1A2) [%] | IC50 [1] [nM] | inhibition at 1 µM (CYP3A4) [%]
CCC(CC)(c1ccc(-c2ccc(F)cc2)cc1)n1ccnc1 | 51 | 1300 | 95
CC(C)(C)C(c1ccc(-c2ccccc2)cc1)n1ccnc1 (configuration not stated) | – | 460 | –
CC(C)(c1ccc(-c2ccc(F)cc2)cc1)n1ccnc1 | – | 3800 | –
FC(F)(F)c1ccc(-c2ccc(Cn3ccnc3)cc2)cc1 | – | > 5000 | –
CC(c1ccc(-c2ccc(F)cc2)cc1)n1ccnc1 (configuration not stated) | – | 1100 | –
CCC(c1ccc(-c2ccc(NC(C)=O)cc2)cc1)n1ccnc1 (configuration not stated) | – | > 5000 | –
CCCCC(c1ccc(-c2ccccc2)cc1)n1ccnc1 (configuration not stated) | – | 300 | –
C=CC(c1ccc(-c2ccccc2)cc1)n1ccnc1 (configuration not stated) | – | 1400 | –
CCC(c1ccc(-c2ccc(N(C)C)cc2)cc1)n1ccnc1 (configuration not stated) | – | > 5000 | –
CCC(c1ccc(-c2ccc(N3CCOCC3)cc2)cc1)n1ccnc1 (configuration not stated) | – | 2200 | –
CCc1ccc(-c2ccc(C(CC)n3ccnc3)cc2)cc1 (configuration not stated) | – | 2000 | –
CCC(c1ccc(-c2ccc(N(CC)CC)cc2)cc1)n1ccnc1 (configuration not stated) | – | > 5000 | –
CCC(c1ccc(-c2ccc(C)cc2)cc1)n1ccnc1 (configuration not stated) | – | > 5000 | –
C=CC(c1ccc(-c2ccc(F)cc2)cc1)n1ccnc1 (configuration not stated) | – | > 5000 | –
CC(c1ccc2c(c1)Cc1cc(F)ccc1-2)n1ccnc1 (configuration not stated) | – | 168 | –
CC(c1ccc2c(c1)[nH]c1cc(F)ccc12)n1ccnc1 (configuration not stated) | – | 118 | 75
OCCC(c1ccc(-c2ccc(F)cc2)cc1)n1ccnc1 (configuration not stated) | – | > 5000 | –
CCC(c1ccc(-c2ccc(C#N)cc2)cc1)n1ccnc1 (configuration not stated) | – | > 5000 | –
CCC(c1ccc(-c2ccc(O)cc2)cc1)n1ccnc1 (configuration not stated) | – | 375 | –
